Active and inactive are the calls of the source. No cut-off for these calls is given here.
Tests used:
[1] = target: T1, Neuronal acetylcholine receptor; alpha3/beta4 (Homo sapiens, UniProt P30926+P32297); experiment: Displacement of [3H]epibatidine from human alpha3beta4 nAChR expressed in HEK293 cells pretreated for 5 mins followed by [3H]epibatidine addition after overnight incubation by beta counter; format: cell-based
Method in brief: (§1)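 Competition binding using [3H]epibatidine for rat cortex α4β2* and human α3β4 from transfected cells, and [125I]α-bungarotoxin for rat hippocampus α7*. Kd from three saturation experiments and Ki from three competition experiments. Fitted by nonlinear least squares (LIGAND) with an F test.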

[2] = target: T2, Neuronal acetylcholine receptor; alpha4/beta2 (Homo sapiens, UniProt P17787+P43681); experiment: Partial agonist activity at human alpha4beta2 nAChR expressed in GH4CL cells by whole-cell patch clamp method; format: cell-based
T2 sequence (P17787 whole entry): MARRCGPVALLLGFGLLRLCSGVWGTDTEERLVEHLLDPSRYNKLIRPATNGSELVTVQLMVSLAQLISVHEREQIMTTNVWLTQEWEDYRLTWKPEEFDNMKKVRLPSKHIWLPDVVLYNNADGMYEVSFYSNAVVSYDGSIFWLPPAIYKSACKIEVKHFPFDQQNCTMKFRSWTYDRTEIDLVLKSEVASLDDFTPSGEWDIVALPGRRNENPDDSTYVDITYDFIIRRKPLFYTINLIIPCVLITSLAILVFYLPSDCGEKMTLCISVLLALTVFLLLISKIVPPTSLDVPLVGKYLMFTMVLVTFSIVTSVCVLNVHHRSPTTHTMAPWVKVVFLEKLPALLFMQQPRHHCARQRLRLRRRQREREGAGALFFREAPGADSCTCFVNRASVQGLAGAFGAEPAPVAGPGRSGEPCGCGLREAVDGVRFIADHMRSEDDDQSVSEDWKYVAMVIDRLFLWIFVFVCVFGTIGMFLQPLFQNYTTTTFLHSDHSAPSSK
T2 sequence (P43681 whole entry): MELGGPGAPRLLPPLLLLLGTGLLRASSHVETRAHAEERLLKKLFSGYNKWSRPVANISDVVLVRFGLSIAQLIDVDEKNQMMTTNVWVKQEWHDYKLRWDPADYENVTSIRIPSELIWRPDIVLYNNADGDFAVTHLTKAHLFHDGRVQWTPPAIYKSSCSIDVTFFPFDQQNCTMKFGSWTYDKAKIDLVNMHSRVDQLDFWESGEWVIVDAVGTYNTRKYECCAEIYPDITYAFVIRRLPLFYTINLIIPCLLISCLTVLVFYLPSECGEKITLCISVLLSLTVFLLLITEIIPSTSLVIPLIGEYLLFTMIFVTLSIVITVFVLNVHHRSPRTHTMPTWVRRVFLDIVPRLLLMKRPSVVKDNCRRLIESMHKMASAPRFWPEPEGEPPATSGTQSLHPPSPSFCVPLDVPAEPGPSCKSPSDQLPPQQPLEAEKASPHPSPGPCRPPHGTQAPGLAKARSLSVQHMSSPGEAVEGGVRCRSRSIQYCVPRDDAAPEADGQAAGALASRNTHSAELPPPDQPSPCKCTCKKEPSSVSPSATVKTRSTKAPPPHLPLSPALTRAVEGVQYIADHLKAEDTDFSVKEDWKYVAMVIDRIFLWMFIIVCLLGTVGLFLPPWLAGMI
Method in brief: (§2)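 Human receptor transiently transfected into GH4C1 pituitary cells. Agonist concentrations applied in sequence. Peak currents normalized to the 1 mM ACh response on the same cell. Fitted to a Hill equation, I = Imax([C]^nH/(EC50^nH+[C]^nH)), to give EC50, Imax and Hill coefficient.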

[3] = target: T1, Neuronal acetylcholine receptor; alpha3/beta4; experiment: Antagonist activity at human alpha3beta4 nAChR expressed in GH4CL cells by whole-cell patch clamp method; format: cell-based
[4] = target: T1, Neuronal acetylcholine receptor; alpha3/beta4; experiment: Partial agonist activity at human alpha3beta4 nAChR expressed in GH4CL cells by whole-cell patch clamp method; format: cell-based; method in brief: as §2
Rattus norvegicus = species on record: Rattus norvegicus; experiment: Selectivity ratio of Ki for displacement of [125I]alpha-bungarotoxin from rat hippocampus membrane alpha7* nAChR to Ki for displacement of [3H]epibatidine from rat cerebral cortex membrane alpha4beta2* nAChR
Method in brief: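 Ki for rat hippocampal α7* ([125I]α-bungarotoxin competition) divided by Ki for rat cortical α4β2* ([3H]epibatidine competition). Each Ki comes from three competition experiments analysed by nonlinear least squares.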

[5] = Selectivity ratio of Ki for displacement of [3H]epibatidine from human alpha3beta4 nAChR expressed in HEK293 cells to Ki for displacement of [3H]epibatidine from rat cerebral cortex membrane alpha4beta2* nAChR; format: cell-based
Method in brief: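 [3H]-epibatidine competition binding on native rat cerebral cortex membranes (α4β2*) and on membranes of HEK cells transiently transfected with human α3β4. Kd and Ki came from three saturation and three competition experiments each, fitted by nonlinear least squares (LIGAND) with F test. The ratio is α3β4 Ki divided by α4β2 Ki.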

[6] = Displacement of [125I]alpha-bungarotoxin from rat hippocampus membrane alpha7* nAChR pretreated for 5 mins followed by [125I]alpha-bungarotoxin addition after overnight incubation by gamma counter; method in brief: as §1
[7] = Displacement of [3H]epibatidine from rat cerebral cortex membrane alpha4beta2* nAChR pretreated for 5 mins followed by [3H]epibatidine addition after overnight incubation by beta counter; method in brief: as §1
[8] = target: T2, Neuronal acetylcholine receptor; alpha4/beta2; experiment: Antagonist activity at human alpha4beta2 nAChR expressed in GH4CL cells by whole-cell patch clamp method; format: cell-based
[9] = target: T2, Neuronal acetylcholine receptor; alpha4/beta2; experiment: Partial agonist activity at human alpha4beta2 nAChR expressed in GH4CL cells by whole-cell patch clamp method relative to acetylcholine; format: cell-based; method in brief: as §2
[10] = target: Neuronal acetylcholine receptor; alpha4/beta2 (Rattus norvegicus, UniProt P09483+P12390); experiment: Displacement of [3H](-)cytisine from rat whole brain alpha4beta2 nAChR
Neuronal acetylcholine receptor; alpha4/beta2 (Rattus norvegicus, UniProt P09483+P12390), sequence (P09483 whole entry): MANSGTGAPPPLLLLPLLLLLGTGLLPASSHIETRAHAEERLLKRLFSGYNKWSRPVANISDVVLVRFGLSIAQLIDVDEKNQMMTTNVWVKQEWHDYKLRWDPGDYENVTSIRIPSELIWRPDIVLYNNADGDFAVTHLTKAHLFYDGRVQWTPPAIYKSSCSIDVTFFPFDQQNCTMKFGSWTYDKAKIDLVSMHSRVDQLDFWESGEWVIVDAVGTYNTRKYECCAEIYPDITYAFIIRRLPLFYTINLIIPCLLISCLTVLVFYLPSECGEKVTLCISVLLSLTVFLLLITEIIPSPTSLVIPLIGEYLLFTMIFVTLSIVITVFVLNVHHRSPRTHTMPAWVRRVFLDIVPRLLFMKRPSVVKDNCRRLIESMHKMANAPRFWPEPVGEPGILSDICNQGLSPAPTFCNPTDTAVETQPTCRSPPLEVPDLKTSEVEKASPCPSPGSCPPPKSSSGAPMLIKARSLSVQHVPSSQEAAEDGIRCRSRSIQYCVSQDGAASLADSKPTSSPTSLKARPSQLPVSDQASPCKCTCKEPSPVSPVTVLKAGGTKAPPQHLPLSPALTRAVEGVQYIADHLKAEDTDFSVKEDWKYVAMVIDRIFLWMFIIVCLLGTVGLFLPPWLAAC
Neuronal acetylcholine receptor; alpha4/beta2 (Rattus norvegicus, UniProt P09483+P12390), sequence (P12390 whole entry): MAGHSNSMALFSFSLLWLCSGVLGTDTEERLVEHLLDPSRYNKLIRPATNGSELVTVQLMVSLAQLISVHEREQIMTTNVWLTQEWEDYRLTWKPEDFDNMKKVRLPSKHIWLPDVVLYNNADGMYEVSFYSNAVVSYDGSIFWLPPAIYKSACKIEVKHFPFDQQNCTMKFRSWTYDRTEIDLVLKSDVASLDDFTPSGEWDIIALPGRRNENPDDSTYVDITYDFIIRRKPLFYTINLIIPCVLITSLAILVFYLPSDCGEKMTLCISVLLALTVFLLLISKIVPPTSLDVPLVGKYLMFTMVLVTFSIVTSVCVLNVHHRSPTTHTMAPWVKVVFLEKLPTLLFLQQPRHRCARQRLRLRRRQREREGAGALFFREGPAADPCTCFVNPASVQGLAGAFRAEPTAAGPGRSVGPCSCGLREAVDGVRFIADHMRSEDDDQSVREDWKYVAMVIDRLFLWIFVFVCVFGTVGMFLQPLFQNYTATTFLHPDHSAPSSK

T1 sequence (P30926 whole entry): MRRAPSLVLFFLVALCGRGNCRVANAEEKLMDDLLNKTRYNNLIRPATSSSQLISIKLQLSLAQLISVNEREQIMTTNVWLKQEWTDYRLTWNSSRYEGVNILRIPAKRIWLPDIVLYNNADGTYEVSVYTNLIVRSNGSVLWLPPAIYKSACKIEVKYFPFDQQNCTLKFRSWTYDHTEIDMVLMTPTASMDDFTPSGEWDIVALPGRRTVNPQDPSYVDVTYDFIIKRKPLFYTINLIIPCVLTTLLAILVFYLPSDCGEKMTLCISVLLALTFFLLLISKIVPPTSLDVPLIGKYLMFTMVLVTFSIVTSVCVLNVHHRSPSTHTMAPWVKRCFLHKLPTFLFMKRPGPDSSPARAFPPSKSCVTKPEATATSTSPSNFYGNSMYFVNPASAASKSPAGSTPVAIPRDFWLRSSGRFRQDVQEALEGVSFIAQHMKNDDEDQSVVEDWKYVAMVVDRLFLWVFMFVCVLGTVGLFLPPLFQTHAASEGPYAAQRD
T1 sequence (P32297 whole entry): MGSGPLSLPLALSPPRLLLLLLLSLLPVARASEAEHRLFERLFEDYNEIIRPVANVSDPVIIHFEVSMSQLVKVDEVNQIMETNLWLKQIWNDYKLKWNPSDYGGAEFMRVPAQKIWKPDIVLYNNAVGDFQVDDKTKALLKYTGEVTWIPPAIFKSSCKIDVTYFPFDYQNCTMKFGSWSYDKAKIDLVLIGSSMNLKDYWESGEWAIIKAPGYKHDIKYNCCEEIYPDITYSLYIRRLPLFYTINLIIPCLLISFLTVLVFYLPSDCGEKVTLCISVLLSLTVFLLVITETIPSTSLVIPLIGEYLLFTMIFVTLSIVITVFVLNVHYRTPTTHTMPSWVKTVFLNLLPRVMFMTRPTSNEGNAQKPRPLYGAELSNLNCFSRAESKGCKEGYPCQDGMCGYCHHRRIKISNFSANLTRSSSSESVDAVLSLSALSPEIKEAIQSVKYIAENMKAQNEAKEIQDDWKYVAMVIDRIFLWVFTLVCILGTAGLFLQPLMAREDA

Row | Compound | Ki [1] [µM] | Ratio Ki (Rattus norvegicus) | Ratio Ki [5] | Ki [6] [µM] | Ki [7] [µM] | other results
1 | CN1CCC[C@H]1[C@@H]1COc2ccccc2O1 | 1.2 | 81 | 5 | 21 | 0.26 | Activity [2]: inactive; IC50 [3]: 2.78 to 2.8 µM; Activity [4]: inactive; IC50 [8]: 5.36 to 5.4 µM
2 | CN1CCC[C@H]1[C@H]1COc2cccnc2O1 | – | – | – | 12 | 30 | –
3 | CN1CCC[C@H]1[C@H]1COc2ccccc2O1 | 8.2 | – | – | 14.6 | 0.47 | –
4 | CN1CCC[C@H]1[C@H]1COc2ncccc2O1 | 22 | – | – | > 10 | 30.4 | –
5 | COc1ccc(O)cc1OC[C@@H]1CCCN1C | – | 60 | 14 | 1.15 | 0.019 | –
6 | CN1CCC[C@H]1[C@H]1COc2ccncc2O1 | 8.9 | – | – | – | 3.6 | –
7 | CN1CCC[C@H]1[C@@H]1COc2ncccc2O1 | 16.2 | 215 | 39 | 89 | 0.41 | EC50 [2]: 10.1 µM; %max [9]: 24.2%
8 | CN1CCC[C@H]1[C@@H]1COc2ccncc2O1 | 5.8 | – | – | – | 1.64 | –
9 | C[C@@H](Oc1cccc(O)c1)[C@@H]1CCCN1C | – | 5 | 23 | 0.057 | 0.011 | –
10 | CN1CCC[C@H]1[C@H]1COc2ccc(O)cc2O1 | 0.31 | 36 | 26 | 0.43 | 0.012 | –
11 | CN1CCC[C@H]1c1cc2ccccc2o1 | – | – | – | – | – | Ki [10]: 0.16 µM
12 | CN1CCC[C@H]1[C@@H]1COc2cccnc2O1 | – | – | – | 24 | 43 | –
